ABCG2 block – ABCG2 efflux pump inhibitors, primary screen, multiplex with ABCB1, IgMXP3 cells, flow cytometry; inhibition, % at 6.6 µM; JC-1 efflux; Broad substrate specificity ATP-binding cassette transporter ABCG2 (Homo sapiens), Q9UNQ0; hit rate 0.1% among 190,000;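 active = inhibition above 80%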;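 also: 0% = DMSO and 100% = nicardipine control wells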
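Test system: IgMXP3 (ABCG2) plus far-red-tagged CCRF-Adr (ABCB1) cells. Reagent: JC-1 dye as substrate. Timing: 10 min exposure at 25 °C with rotation, no wash. Measured by: flow cytometric JC-1 green MFI at 530 nm. Read-out: percent efflux inhibition, scaled nicardipine 100% to DMSO 0%. Control set: nicardipine and DMSO wells.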
MEKK3 PB1 HTS – modulators of MEKK3-MEK5 PB1 binding, primary screen, biochemical, wildtype MEKK3, multiplex bead flow cytometry, Alexa488-MEK5 | Mitogen-activated protein kinase kinase kinase 3 (Homo sapiens), Q99759 | bead-based flow cytometry, Alexa488-MEK5 binding to MEKK3; actives lie on both sides; 0 = blocked by unlabeled MEK5, 100 = vehicle | binding response (% of control), % at 10 µM | hit rate 1.4% among 290,000 | AID 1529, 2009;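 active = binding response more than 3 SD above or below the average of its plate-row segment, actives on both sides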;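 also: Alexa488 bead fluorescence after subtracting the streptavidin-only scavenger bead signal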
Target sequence (Q99759 whole entry, looked up): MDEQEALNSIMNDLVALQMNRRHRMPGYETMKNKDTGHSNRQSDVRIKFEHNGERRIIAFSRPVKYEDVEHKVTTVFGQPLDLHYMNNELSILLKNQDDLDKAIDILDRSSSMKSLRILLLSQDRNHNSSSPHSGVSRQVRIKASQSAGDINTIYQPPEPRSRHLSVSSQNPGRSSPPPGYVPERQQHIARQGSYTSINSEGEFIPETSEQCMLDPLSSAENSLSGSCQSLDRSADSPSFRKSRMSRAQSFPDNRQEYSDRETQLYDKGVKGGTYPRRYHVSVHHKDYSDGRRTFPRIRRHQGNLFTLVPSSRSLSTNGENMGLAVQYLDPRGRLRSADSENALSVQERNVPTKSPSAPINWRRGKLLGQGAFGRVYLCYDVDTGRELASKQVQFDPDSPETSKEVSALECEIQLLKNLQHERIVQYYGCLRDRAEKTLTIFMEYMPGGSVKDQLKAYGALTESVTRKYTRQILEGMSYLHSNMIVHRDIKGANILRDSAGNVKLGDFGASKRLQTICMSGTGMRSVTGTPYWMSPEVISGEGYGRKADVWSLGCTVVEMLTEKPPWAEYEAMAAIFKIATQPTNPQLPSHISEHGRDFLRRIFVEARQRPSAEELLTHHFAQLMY
MEKK2mut PB1 HTS – MEK5 binding signal on mutant MEKK2 PB1, primary screen, biochemical, multiplex bead flow cytometry, Alexa488-MEK5. hit rate 0.35% among 290,000. AID 1530, 2009. percent response, % at 10 µM. Alexa488-MEK5 binding to MEKK2 mutant; in the data active = percent response above about 24%, passing the limit was not always enough
ABCB1 block – ABCB1 efflux pump inhibitors, primary screen, cell-based, multiplex, flow cytometry, ABCG2 counter-screen. ATP-dependent translocase ABCB1 (Homo sapiens), P08183. CCRF-Adr cells, JC-1 efflux. inhibition, % at 6.6 µM. hit rate 0.067% among 190,000. AID 1326, 2008; in the data active = inhibition above about 40%;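 also: 0% = vehicle and 100% = reference inhibitor; higher value means more JC-1 retained so stronger ABCB1 efflux block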
MEKK2wt PB1 HTS – modulators of MEK5 binding to wildtype MEKK2, primary screen, biochemical, multiplex bead flow cytometry, Alexa488-MEK5; Alexa488-MEK5 binding to MEKK2 WT; actives lie on both sides; AID 1531, 2009; binding response (% of control), % at 10 µM; hit rate 1.1% among 290,000; in the data active = binding response below about 67% or above about 130%
MEKK2wt confirm – modulators of MEK5 binding to wildtype MEKK2, confirmation, biochemical, single concentration, multiplex bead flow cytometry. AID 1892, 2009. shares compounds with MEKK3 PB1 HTS. hit rate 2.4% among 5,900. Alexa488-MEK5 binding to MEKK2 WT; actives lie on both sides. binding response (% of control), % at 10 µM; in the data active = binding response below about 16% or above about 210%; inactive = in between
MEKK2mut-MEK5 – mutant MEKK2 PB1-MEK5 binding signal retest – biochemical, single concentration, multiplex bead flow cytometry, confirmation. shares compounds with MEKK3 PB1 HTS. Alexa488-MEK5 binding to MEKK2 mutant. percent response, % at 10 µM. hit rate 2% among 5,900. AID 1893, 2009; in the data active = percent response mostly above about 71%, no sharp cut-off; inactive = mostly below about 38%;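 also: higher means compound restores mutant binding toward wildtype level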
MEKK3 confirm – MEKK3 wild-type PB1 binding to MEK5, inhibitors, confirmation, biochemical, bead multiplex flow cytometry, single concentration, wildtype; shares compounds with MEKK3 PB1 HTS; Alexa488-MEK5 binding to MEKK3; stronger effect = lower value; AID 1894, 2009; hit rate 1.8% among 5,900; binding response (% of control), % at 10 µM;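 active = binding response below 72% of control, or above a set upper limit, though filed actives all read lower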;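 also: 100% = DMSO only wells and 0% = binding blocked by excess unlabeled MEK5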
The depositor's hits bear a star; nt = not tested or not shown; [ ] = another dose, or the depositor's remark. Compounds with a hit are over-represented: about 2.3% of the library has one in this group of screens.

SMILES | ABCG2 block | MEKK3 PB1 HTS | MEKK2mut PB1 HTS | ABCB1 block | MEKK2wt PB1 HTS | MEKK2wt confirm | MEKK2mut-MEK5 | MEKK3 confirm
COc1ccc(NC(=O)c2cccc(N3C(=O)NC4CC3(C)Oc3ccccc34)c2)cc1 (configuration not stated) | 21 | 133* | 8 | 0 | 122 | 99 | 1 | 99
CN(C)C1=NC[C@H](Cc2ccccc2)N1CC1CCC(C(C)(C)C)CC1 (some centres not stated) | nt | 100 | 4 | nt | 116 | nt | nt | nt
Cc1cc(NC(=O)CSc2ccc(-c3ccc4c(c3)OCO4)nn2)no1 | -1 | 77 | -15 | -1 | 80 | nt | nt | nt
CS(=O)(=O)N(CCCC(=O)N1CCCCCC1)c1cccc(Cl)c1 | nt | 119 | 37* | nt | 122 | 102 | -3 | 100
Cc1nc(CS(=O)(=O)c2ccc(Cl)cc2)sc1C(=O)O | nt | 129* | 23 | nt | 129 | 101 | -4 | 101
O=C(NC1CCOc2ccccc21)C1CCCC1 (configuration not stated) | nt | 98 | 1 | nt | 95 | nt | nt | nt
CCOC(=O)C1=C(C)C(c2cccc(Oc3ccccc3)c2)NC(=S)N1 (configuration not stated) | 4 | 99 | 0 | 1 | 97 | nt | nt | nt
COc1ccc(Cn2c(SCc3ccccc3C)nc3cc(OC)c(OC)cc3c2=N)cc1 | 5 | 118 | 96* | 7 | 278* | 252* | 79* | 113
Cc1nnc(-n2ncc(C#N)c2N)c2nn(-c3cccc(Cl)c3)c(C)c12 | 3 | 95 | 2 | 1 | 97 | nt | nt | nt
COc1ccc(-n2cc(CNCCc3nc(C)cc(C)n3)c(-c3ccccc3Cl)n2)cc1 | 3 | 95 | 1 | 2 | 114 | nt | nt | nt
CCCN1CCN(CCCNC(=O)c2cc3c(s2)-c2ccccc2OC3)CC1 | nt | 102 | 8 | nt | 120 | nt | nt | nt
COc1ccc(S(=O)(=O)N2CCCCCC2)cc1NC(=O)Cc1ccccc1F | nt | 75*[inhibitor] | -19 | nt | 79 | 104 | 0 | 102
COc1ccccc1Nc1ncnc2c1c(C)c(C)n2CCO | nt | 96 | 1 | nt | 97 | nt | nt | nt
Cn1c(=O)c(-c2ccccc2[N+](=O)[O-])c(Cl)c2ccccc21 | nt | 102 | 12 | nt | 99 | nt | nt | nt
O=C(NCc1cccnc1)c1ccc(Cn2cc(C(F)(F)F)ccc2=O)cc1 | 4 | 69*[inhibitor] | -32 | 1 | 81 | 97 | 0 | 97
CC1CCCN(C(=O)C2CCN(CCCc3ccccc3)CC2)C1 (configuration not stated) | 59 | 79*[inhibitor] | -5 | 2 | 98 | 99 | -2 | 94
Cc1cc(C)cc(Oc2ccc(NC(=O)C3CC=CCC3C(=O)O)cc2)c1 (configuration not stated) | 2 | 75*[inhibitor] | -4 | 0 | 87 | 102 | -3 | 101
CC(C)c1ccccc1OCC(=O)Nc1ccc2[nH]ncc2c1 | nt | 100 | 1 | nt | 100 | nt | nt | nt
COCCN1CCC(CNCc2cn[nH]c2-c2ccc(C)c(C)c2)C1 (configuration not stated) | 12 | 100 | 31 | 0 | 161* | 159 | 43 | 114
COc1cc(/C=N/NC(=O)CCc2c(C)n[nH]c2C)ccc1O | 0 | 123* | 6 | 0 | 111 | 104 | 5 | 104
Cc1c(C(=O)NNS(=O)(=O)c2ccccc2)sc(=S)n1C | 12 | 139* | 0 | 0 | 113 | 97 | -5 | 102
CCN(CC)CCN(C(=O)c1ccc(C(=O)c2ccccc2)cc1)c1nc2ccc(OC)cc2s1 | nt | 113 | 37* | nt | 172* | 163 | 31 | 105
O=C(Nc1cc(Cl)cc(Cl)c1)c1cccc(OC(F)F)c1 | 4 | 109 | 39 | 1 | 172* | 106 | 5 | 104
CSc1ccccc1NC(=O)COc1ccc(Cl)cc1C | 13 | 106 | 3 | 1 | 112 | nt | nt | nt
Cc1ccccc1-n1c(C)nnc1SCC(=O)NNC(=O)c1ccccc1 | 6 | 148* | 0 | 1 | 104 | 93 | 1 | 95
SMILES | ABCG2 block | MEKK3 PB1 HTS | MEKK2mut PB1 HTS | ABCB1 block | MEKK2wt PB1 HTS | MEKK2wt confirm | MEKK2mut-MEK5 | MEKK3 confirm
Cc1ccc(C)c(N2CCN(CCN3CCCCC3)CC2)c1 | nt | 105 | 8 | nt | 109 | nt | nt | nt
Cc1ccccc1CN1CCC(n2nccc2NC(=O)CCOc2ccccc2)CC1 | nt | 97 | 0 | nt | 106 | nt | nt | nt
O=C(Nc1ccon1)Nc1ccccc1C(F)(F)F | nt | 98 | -2 | nt | 95 | nt | nt | nt
CCOC(=O)c1c(C)[nH]c(C(=O)NCc2ccco2)c1C | 17 | 143* | 6 | 1 | 122 | 96 | 0 | 97
O=C(NCC1COCCO1)c1cc(COc2ccc(F)cc2F)on1 (configuration not stated) | nt | 99 | 3 | nt | 99 | nt | nt | nt
COc1ccc(CSc2ncn[nH]2)cc1[N+](=O)[O-] | 26 | 100 | 0 | 2 | 97 | nt | nt | nt
COc1ccc(NC(=O)CC2C(=O)N(c3ccc(Cl)cc3)C(=S)N2CCc2ccccn2)cc1 (configuration not stated) | 26 | 130* | 0 | 3 | 104 | 101 | -7 | 100
O=c1oc2ccccc2cc1-c1nc2c(s1)CCc1ccccc1-2 | -4 | 92 | -2 | 0 | 63*[inhibitor] | 72 | -15 | 99
CCC(=O)Nc1ccc2c(c1)ncn2C | 0 | 75*[inhibitor] | -5 | 0 | 81 | 108 | 1 | 103
Cc1ccc(-c2cc(C(=O)Nc3nccs3)c3ccccc3n2)c(C)c1 | 12 | 152* | 0 | 4 | 106 | 105 | -6 | 101
COCCC(=O)N1CCC(Oc2ccc(C(=O)NCc3cccc(C)n3)cc2)CC1 | nt | 98 | -5 | nt | 100 | nt | nt | nt
